Each block holds one compound with its values, some of them ahead of it. Peptide text beside a SMILES is read from it. * marks the point of attachment. pNA = O=[N+]([O-])c1ccc(N*)cc1
Legend:
[1] = tested on: Dengue virus; assay: Inhibition of DENV2 NS2B-NS3 protease assessed as residual activity at 200 uM using Benzoyl-Nle-Lys-Arg-Arg-AMC as substrate preincubated for 3 mins followed by substrate addition by fluorescence spectrophotometer
[2] = Inhibition of DENV2 NS2B-NS3 protease using Benzoyl-Nle-Lys-Arg-Arg-AMC as substrate preincubated for 3 mins followed by substrate addition by fluorescence spectrophotometer; design: species or system Dengue virus
Procedure, shortened: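 Plasmid-expressed DENV-2 NS2B-NS3 protease was assayed at 37 °C, pH 9.0 (50 mM Tris-HCl, 10 mM NaCl, 20% glycerol, 1 mM CHAPS, 0.04% NaN3). Inhibitor at graded concentrations was preincubated 3 min before 33 µM substrate was added, and fluorescence was read at 356/438 nm. IC50 was derived from remaining activity (vehicle = 100%) versus concentration, as the mean of triplicates.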

[3] = Cytotoxicity against human HuH7 cells after 48 hrs by cell-titer glo luminescent viability assay; format: cell-based, Huh-7
[4] = tested on: dengue virus type 2; assay: Antiviral activity against DENV2 infected Vero E6 cells assessed as reduction in viral titer after 48 hrs by plaque assay; format: functional, Vero C1008; details: Huh-7, 48 h, in the assay text read “Huh-7” for “Vero E6”
Procedure, shortened: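 Huh-7 cells (10^4/well) were infected with wild-type DENV-2 at MOI 1. Non-toxic compound concentrations were added 1 h later, and cells were incubated 48 h at 37 °C, in triplicate. Virus yield in the supernatant was titred on Vero E6 cells with 10^-1 to 10^-6 dilutions, 7-day plaque development, formaldehyde fixation and crystal violet staining. Titer reduction was judged against an untreated control.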

[5] = tested on: dengue virus type 2; assay: Inhibition of DENV2 NS2B-NS3 protease assessed as residual activity at 15 uM using Benzoyl-Nle-Lys-Arg-Arg-AMC as substrate preincubated for 3 mins followed by substrate addition by fluorescence spectrophotometer
[6] = tested on: dengue virus type 2; assay: Inhibition of DENV2 NS2B-NS3 protease assessed as residual activity up to 200 uM using Benzoyl-Nle-Lys-Arg-Arg-AMC as substrate preincubated for 3 mins followed by substrate addition by fluorescence spectrophotometer
[7] = tested on: Dengue virus; assay: Inhibition of DENV2 NS2B-NS3 protease assessed as residual activity at 16 uM using Benzoyl-Nle-Lys-Arg-Arg-AMC as substrate preincubated for 3 mins followed by substrate addition by fluorescence spectrophotometer
[8] = tested on: Dengue virus; assay: Inhibition of DENV2 NS2B-NS3 protease assessed as residual activity at 20 uM using Benzoyl-Nle-Lys-Arg-Arg-AMC as substrate preincubated for 3 mins followed by substrate addition by fluorescence spectrophotometer

- Activity [1]: 33%
Compound: O=C1[C@@H]2CCCN2[C@@H](c2ccccc2)N1c1ccc([N+](=O)[O-])cc1

- IC50 [2]: 1.2 µM
Compound: CSCC[C@H](N)C(=O)N1CCC[C@H]1C(=O)Nc1ccc([N+](=O)[O-])cc1 (H-Met-Pro-pNA)
- CC50 at 48 h [3]: > 100 µM
- EC50 [4]: 38.7 µM

- IC50 [2]: 1.2 µM
- Activity [5]: 32%
Compound: O=C1[C@@H]2CCCN2[C@@H](c2ccc([N+](=O)[O-])cc2)N1c1ccc([N+](=O)[O-])cc1
- CC50 at 48 h [3]: > 100 µM
- EC50 [4]: 39.4 µM

- Activity [6]: > 50%
Compound: O=C1[C@@H]2CCCN2[C@@H](Cc2ccc([N+](=O)[O-])cc2)N1c1ccc([N+](=O)[O-])cc1

- Activity [6]: > 50%
Compound: O=C1[C@@H]2CCCN2[C@@H](c2ccc(C(F)(F)F)cc2)N1c1ccc([N+](=O)[O-])cc1

- Activity [7]: 58%
Compound: C[C@H]1N(c2ccc([N+](=O)[O-])cc2)C(=O)[C@@H]2CCCN21

- Activity [6]: > 50%
Compound: CC(C)c1ccc([C@H]2N(c3ccc([N+](=O)[O-])cc3)C(=O)[C@@H]3CCCN32)cc1

- Activity [6]: > 50%
Compound: O=C1[C@@H]2CCCN2[C@@H](c2cccc([N+](=O)[O-])c2)N1c1ccc([N+](=O)[O-])cc1

- Activity [8]: 58%
Compound: O=C1[C@@H]2CCCN2[C@@H](Cc2ccccc2)N1c1ccc([N+](=O)[O-])cc1

- Activity [6]: > 50%
Compound: O=C1[C@@H]2CCCN2[C@H](c2ccc(C(F)(F)F)cc2)N1c1ccc([N+](=O)[O-])cc1

- Activity [7]: 66%
Compound: CC(C)[C@H]1N(c2ccc([N+](=O)[O-])cc2)C(=O)[C@@H]2CCCN21

- Activity [6]: > 50%
Compound: O=C1[C@@H]2CCCN2[C@H](c2ccc(Cl)cc2)N1c1ccc([N+](=O)[O-])cc1

- Activity [6]: > 50%
Compound: O=C1[C@@H]2CCCN2[C@@H](c2ccc(Cl)cc2)N1c1ccc([N+](=O)[O-])cc1

- Activity [6]: > 50%
Compound: O=C1[C@@H]2CCCN2[C@H](c2ccc([N+](=O)[O-])cc2)N1c1ccc([N+](=O)[O-])cc1

- Activity [6]: > 50%
Compound: COc1ccc([C@H]2N(c3ccc([N+](=O)[O-])cc3)C(=O)[C@@H]3CCCN32)cc1

- Activity [7]: 40%
Compound: CC[C@H]1N(c2ccc([N+](=O)[O-])cc2)C(=O)[C@@H]2CCCN21

Compound: O=C1[C@@H]2CCCN2CN1c1ccc([N+](=O)[O-])cc1
- Activity [7]: 61%

— ChEMBL document CHEMBL4041495, “Identification of fused bicyclic derivatives of pyrrolidine and imidazolidinone as dengue virus-2 NS2B-NS3 protease inhibitors” (Eur J Med Chem, 2017)
